Data on 29 compounds can be found in ChEMBL document CHEMBL1125827, “Synthesis and smooth muscle relaxant activity of a new series of potassium channel activators: 3-amido-1,1-dimethylindan-2-ols” (J Med Chem, 1991).

The species named for test [1] is Cavia porcellus. The test can be described thus: Intrinsic activity was measured for inhibition of spontaneous tone in guinea pig isolated trachealis. Format: functional. An outline of the steps:
(§1)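 Spontaneously toned guinea pig trachealis, with compounds added cumulatively. Intrinsic activity is the ratio of maximum relaxation at concentrations up to 20 μM to the maximum relaxation produced by isoprenaline (10⁻³ M) at the end of the experiment, expressed as an arithmetic mean.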

Test [2] is filed under the species Cavia porcellus. Kind of test: Inhibition of spontaneous tone in guinea pig isolated trachealis. It is filed as functional, Trachea.
The species named for test [3] is Cavia porcellus. The test can be described thus: Compound was measured for inhibition of spontaneous tone in guinea pig isolated trachealis; e=Insufficient material for evaluation. Format: functional. Summed up:
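Spontaneously developed tension held at […]. Compounds added cumulatively. Inhibition expressed as a percentage of the relaxation produced by isoprenaline (10⁻³ M) given at the end. IC50 is the concentration giving 50% of the isoprenaline response, read from the dose-response curve; generally a geometric mean of four or more determinations.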

For test [4], the species on record is Cavia porcellus. The test can be described thus: Intrinsic activity was measured for inhibition of spontaneous tone in guinea pig isolated trachealis; e=Insufficient material for evaluation. It is filed as functional. An outline of the steps:
as §1

One may read the pIC50 as the negative decadic logarithm of the IC50, by convention in mol/L. Read a high pIC50 as a small IC50.

pIC50: −log10 of the molar value.

For the compound `CC1(C)c2ccc(I)cc2[C@@H](N2CCCCC2=O)[C@@H]1O`, the Intrinsic activity in test [1] came out at 0.96.

In the case of `CC1(C)c2cc(C(F)(F)F)ccc2[C@@H](N2CCCCC2=O)[C@@H]1O`, the pIC50 in test [2] (Cavia porcellus, Trachea) is < 4.70. In test [1], the Intrinsic activity was found to be 0.15.

Compound `CC1CCC(=O)N1[C@@H]1c2cc([N+](=O)[O-])ccc2C(C)(C)[C@H]1O` (stereo in doubt; 36a) had an Intrinsic activity in test [1] of 0.89.

Consider `CC1(C)c2ccc([N+](=O)[O-])cc2[C@@H](N2CCCC2=O)[C@@H]1O`, for which, in test [2] (Cavia porcellus, Trachea), the pIC50 was 5.55. The same compound registered an Intrinsic activity in test [1] of 0.88.

For the compound `CC1(C)c2cc(C#N)ccc2[C@@H](N2CCCCC2=O)[C@@H]1O`, the pIC50 in test [2] (Cavia porcellus, Trachea) is < 4.70. The Intrinsic activity in test [1] was 0.17.

As to `CC1(C)Oc2ccc(C#N)cc2C(N2CCCC2=O)C1O` (centres undefined) [CROMAKALIM], in test [1], the Intrinsic activity is on record as 0.89.

Take `CC1(C)C=C(n2ccccc2=O)c2cc([N+](=O)[O-])ccc21`: in test [2] (Cavia porcellus, Trachea), the pIC50 was 6.08. For the same compound, the Intrinsic activity in test [1] amounted to 0.95.

As for `CCc1ccc2c(c1)[C@@H](n1ccccc1=O)[C@H](O)C2(C)C`, in test [2] (Cavia porcellus, Trachea), the pIC50 is 5.66. For the same compound, in test [1], the Intrinsic activity was 0.93.

`CC1(C)c2ccc(C#N)cc2[C@@H](N2CCCCC2=O)[C@@H]1O` showed a pIC50 in test [2] (Cavia porcellus, Trachea) of 6.57. Further, the Intrinsic activity in test [1] is given as 0.94.

The compound `CC1(C)C=C(N2CCCCC2=O)c2cc([N+](=O)[O-])ccc21` had an Intrinsic activity in test [1] of 0.94.

Compound `C[C@@H]1CCC(=O)N1C1=CC(C)(C)c2ccc([N+](=O)[O-])cc21` had a pIC50 in test [2] (Cavia porcellus, Trachea) of 5.62. Further, the Intrinsic activity in test [1] is 0.84.

In test [2] (Cavia porcellus, Trachea), `CC1(C)C=C(n2ccccc2=O)c2cc(C#N)ccc21` showed a pIC50 of 5.28. In test [1], this compound came in with an Intrinsic activity of 0.77.

Take `O=C1CCCN1[C@@H]1c2cc([N+](=O)[O-])ccc2C[C@H]1O`: in test [2] (Cavia porcellus, Trachea), the pIC50 was < 4.70. For the same compound, in test [1], the Intrinsic activity is 0.4.

On to `CC1(C)c2ccc(C#N)cc2[C@@H](n2ccccc2=O)[C@@H]1O`, for which the pIC50 in test [2] (Cavia porcellus, Trachea) was 5.71. This compound registered an Intrinsic activity in test [1] of 0.81.

Regarding `CC1(C)c2ccc(N)cc2[C@@H](n2ccccc2=O)[C@@H]1O`, the pIC50 in test [2] (Cavia porcellus, Trachea) was < 4.70. The same compound had an Intrinsic activity in test [1] of 0.1.

As to `CCc1ccc2c(c1)C(C)(C)[C@@H](O)[C@@H]2N1CCCCC1=O`, the pIC50 in test [2] (Cavia porcellus, Trachea) was < 4.70. For the same compound, the Intrinsic activity in test [1] was found to be 0.4.

Regarding `CC1CCC(=O)N1[C@@H]1c2cc([N+](=O)[O-])ccc2C(C)(C)[C@H]1O` (stereo in doubt; 36b), the pIC50 in test [2] was 5.41. This compound also displayed an Intrinsic activity in test [1] of 0.9.

Take `C[C@@H]1CCC(=O)N1[C@@H]1c2cc([N+](=O)[O-])ccc2C(C)(C)[C@H]1O` (stereo in doubt; 36): the pIC50 in test [2] was 6.59. Besides, the Intrinsic activity in test [1] is 0.99.

`CCc1ccc2c(c1)[C@@H](N1CCCCC1=O)[C@H](O)C2(C)C`: in test [2] (Cavia porcellus, Trachea), the pIC50 is 5.56. The compound further had an Intrinsic activity in test [1] of 0.84.

In turn, `CC1(C)c2ccc([N+](=O)[O-])cc2[C@@H](N2CCCCC2=O)[C@H]1O` gave a pIC50 in test [2] (Cavia porcellus, Trachea) of 6.46. Besides, the Intrinsic activity in test [1] is on record as 0.89.

`CC1(C)C=C(N2CCCCC2=O)c2ccc(C(F)(F)F)cc21` gave a pIC50 in test [2] (Cavia porcellus, Trachea) of 5.07. This compound registered an Intrinsic activity in test [1] of 0.89.

With `CC1(C)C=C(Cn2ccccc2=O)c2cc(C#N)ccc21`, the pIC50 in test [2] (Cavia porcellus, Trachea) is < 4.70. In test [1], this compound came in with an Intrinsic activity of 0.32.

Regarding `CC1(C)C=C(CN2CCCC2=O)c2cc(C#N)ccc21`, the pIC50 in test [2] (Cavia porcellus, Trachea) was 4.85. In test [1], the Intrinsic activity was found to be 0.6.

With `CC1(C)c2cc(C(F)(F)F)ccc2[C@@H](n2ccccc2=O)[C@@H]1O`, in test [2] (Cavia porcellus, Trachea), the pIC50 is < 4.70. Further, the Intrinsic activity in test [1] is 0.14.

For `C[C@@H]1CCC(=O)N1[C@@H]1c2cc([N+](=O)[O-])ccc2C(C)(C)[C@H]1O` (stereo in doubt; 37), the pIC50 in test [2] is < 4.70. In addition, the Intrinsic activity in test [1] was found to be 0.3.

In test [2] (Cavia porcellus, Trachea), `CC1(C)c2ccc([N+](=O)[O-])cc2[C@@H](n2ccccc2=O)[C@@H]1O` gave a pIC50 of 6.82. This compound yielded an Intrinsic activity in test [1] of 0.89.

As to `C[C@H]1CCC(=O)N1C1=CC(C)(C)c2ccc([N+](=O)[O-])cc21`, the IC50 result in test [3] is “Insufficient material”. The Intrinsic activity result in test [4] is reported as “Insufficient material”.

Compound `CC1(C)Oc2ccc(C#N)cc2[C@@H](N2CCCC2=O)[C@@H]1O` [LEVCROMAKALIM] gave a pIC50 in test [2] (Cavia porcellus, Trachea) of 6.31. The Intrinsic activity in test [1] is listed as 0.88.

Take `CC1(C)c2ccc([N+](=O)[O-])cc2[C@@H](N2CCCC2=O)[C@H]1O` (relative stereo): the pIC50 in test [2] (Cavia porcellus, Trachea) was < 4.70. Further, the Intrinsic activity in test [1] came to 0.26.
